# Measured values pooled from the literature.
# Protocols differ between the studies behind these lines.
# Target: 5-hydroxytryptamine receptor 2A (HTR2A, Homo sapiens, UniProt P28223)
# Read-out: ligand displacement
SMILES,method,tested at,inhibition [%]
COc1cc2c3c(c1OC)-c1cc4c(cc1CC3N(C)CC2c1ccccc1)OCO4 (stereo not shown),radioligand,10 µM,< 50
CN1CCN(CCCOc2ccc(=O)n(-c3ccc(Cl)c(Cl)c3)n2)CC1,,1 µM,34.9
C#CCOCCOCCOc1ccc2c3c1C1CCCC1N3CCNC2 (racemic),radioligand,10 µM,~70
O=C(c1ccc(Cl)cc1)N(Cc1ccccc1)C1CCCCC1,radioligand,10 µM,14.5
COc1ccc(-n2nc(OCCCN3CCCCC3)ccc2=O)cc1,,1 µM,49.4
N#Cc1cc(Cn2c(N3CCCC3)nc3ccccc32)ccc1F,,10 µM,5.32
CCN(CC)c1ccc(C2Nc3ccc(C(=O)c4ccccc4)cc3NC3=C2C(=O)CC(C)(C)C3)cc1 (stereo not shown),radioligand,10 µM,-10
Oc1cccc(Nc2nc(-c3ccc(F)cc3F)cs2)c1,radioligand,10 µM,67
O=C1N=C(N2CCCCN2)S/C1=C\c1ccc(F)cc1O,radioligand,10 µM,17
CCCNc1nc2ccccc2n1Cc1ccc(Cl)cc1,,10 µM,59.8
